Assay outcomes: PubChem, Sanford-Burnham Center for Chemical Genomics
Hits are enriched below; roughly 3.9% of the tested compounds scored in any of these assays.
tim10-1 inh – growth inhibitors of tim10-1 mutant yeast, primary screen, luminescence, uHTS | S. cerevisiae tim10-1 ts strain growth, BacTiter-Glo, 24 h | inhibition, % at 20 µM | 330,000 compounds, 2.2% hits | AID 463190, 2010;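 active means inhibition of at least 40%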;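 further: mutant grown at 25 °C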
TIM10 inh – growth inhibitors of isogenic TIM10 control yeast, primary screen, counter-screen for tim10-1 yeast inhibitor project, luminescence, uHTS. AID 463195, 2010. inhibition, % at 10 µM. 330,000 compounds, 1.4% hits. S. cerevisiae TIM10 strain growth, BacTiter-Glo luminescence, 24 h;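 active means inhibition of 40% or more at the single tested concentration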;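 further: wild-type TIM10 isogenic control strain grown at permissive 25 °C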
tim23-1 inh – growth inhibitors of tim23-1 mutant yeast, primary screen, luminescence, uHTS. S. cerevisiae tim23-1 growth, BacTiter-Glo luminescence, 24 h. inhibition, % at 20 µM. 330,000 compounds, 1.3% hits. AID 463212, 2010;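 active means growth inhibition of the mutant yeast at or above 50%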;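 further: temperature-sensitive mutant grown at 25 °C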
UPR XBP1 act – activators of adaptive XBP1 UPR arm, primary screen, cell-based, CHO-XBP1 luciferase reporter, luminescence, uHTS; IRE1-XBP1 UPR activation; percent of tunicamycin response, DMSO as zero; activation, % at 20 µM; 330,000 compounds, 0.33% hits; AID 463104, 2010;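 active means versus positive control, 20 µM dose yields 30% or more activation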
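Assay system: IRE1-XBP1 luciferase reporter CHO line. Input: 1000 cells/well. Buffer or medium: F12 with 10% serum. Doses: 20 µM, 1% DMSO. Times: overnight seeding at 37 °C, 6 h compound treatment at 37 °C. Technique: Steady-Glo luciferase glow luminescence, 10 min after reagent addition.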
CHOP UPR activ – activators of apoptotic CHOP UPR arm, primary screen, cell-based, CHO-CHOP luciferase reporter, luminescence, uHTS. AID 449763, 2010. 330,000 compounds, 0.34% hits. activation, % at 10 µM. UPR activation; percent of tunicamycin response over DMSO baseline;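 active means at 10 µM dose, activation of 40% or more, normalized to positive control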
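Test system: CHO-CHOP cells, stable luciferase reporter of PERK-eIF2a-CHOP signalling | Quantity: 500 CHO-CHOP cells per well | Buffer or medium: F12 plus 10% serum | Compound dosing: 10 µM single point, 0.5% DMSO | Schedule: 6 h compound treatment, 37 °C | Signal: Luciferase luminescence | Control set: Tunicamycin high control, DMSO low control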
tim10-1 conf – growth inhibitors of tim10-1 mutant yeast, confirmation, single concentration, luminescence, S. cerevisiae; S. cerevisiae tim10-1 ts strain growth, BacTiter-Glo, 24 h; 7,400 compounds, 56% hits; inhibition, % at 20 µM; shares compounds with tim10-1 inh; AID 463213, 2010;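 active means inhibition of yeast growth at or above a set limit in either of two repeat tests at 20 µM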;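 further: tim10-1 mutant grown at permissive 25 °C to find synthetic lethal compounds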
Hits are given with their value; i = inactive; nt = no result given.

SMILES	tim10-1 inh	TIM10 inh	tim23-1 inh	UPR XBP1 act	CHOP UPR activ	tim10-1 conf
C=CCc1cc(C(=O)N2CCCCC2)ccc1O	i	i	i	i	i	nt
COc1ccc(-c2sc3cc4c(cc3c2-c2ccc(OCCN3CCCCC3)cc2)OCO4)cc1	i	i	i	i	i	nt
COc1ccc(C(C)=O)c(Oc2nc(CN3CCOCC3)nc3scc(-c4cccs4)c23)c1	40.1	i	i	i	i	i
NS(=O)(=O)c1ccc(NCc2ccccc2OCc2ccc(F)cc2)cc1	44	i	i	i	i	i
Cc1ccc(S(=O)(=O)CCC(=O)OCc2nnc(-c3ccccc3)o2)cc1	i	i	i	i	i	nt
COc1ccc(Nc2ccccc2N)cc1	47	i	i	i	i	i
O=S(=O)(c1cc(Cl)ccc1Cl)N1CCCCC1	i	i	i	i	i	nt
O=C(CCN1C(=O)c2ccccc2C1=O)Oc1ccc2ccccc2c1	i	i	i	i	i	nt
COc1ccc(Br)cc1CNC(=O)CN1C(=O)C(c2ccccc2)Oc2cccnc21 (configuration not stated)	i	i	i	i	i	nt
Cc1ccccc1-n1c(SCc2ccccn2)nc2n[nH]c(C)c2c1=N	40.2	i	i	i	i	38.4
Cn1c(=O)c2c(nc(CN3CCN(c4ccccc4)CC3)n2CCCc2ccccc2)n(C)c1=O	43	i	i	i	i	i
COCCN1Cc2cccc(C(=O)Nc3ccc(C)cc3)c2C1=O	43	i	i	i	i	i
Cc1ccc(S(=O)(=O)/N=C2\C=C(Nc3cccc(C(=O)O)c3)C(=O)c3ccccc32)cc1	i	i	i	i	i	nt
CCN1C(=O)CC(c2ccc(OC(C)C)cc2)C1=O (configuration not stated)	i	i	i	i	i	nt
CC1(c2ccccc2)NC(=O)N(CC(=O)N2CCN(S(=O)(=O)c3ccccc3[N+](=O)[O-])CC2)C1=O (configuration not stated)	i	i	i	i	i	nt
COc1cccc(NC(=O)CSc2c3c(nc4ccccc24)CCCC3)c1	42.6	i	i	i	i	i
CN1CCN(c2ccc(NC(=S)NC(=O)c3cccc4c(Br)cccc34)cc2)CC1	47	i	i	i	i	i
CCCCC(=O)NC(c1ccco1)c1cc(Cl)c2cccnc2c1O (configuration not stated)	i	i	i	i	i	nt
Fc1ccc(C(c2nnnn2C2CCCC2)N(Cc2ccco2)CC2CCCO2)cc1 (configuration not stated)	52	i	i	i	i	42
Fc1c(F)c(C(F)(F)F)c(F)c(F)c1N/N=C\c1cccs1	47.2	i	i	i	i	68.7
CN1CCN(c2cc(N3CCc4ccccc4C3)c(F)cc2[N+](=O)[O-])CC1	48	i	i	i	i	39
C/C(=N/NS(=O)(=O)c1ccccc1)c1ccc(Cl)cc1	i	i	i	i	i	i
CCOC(=O)COn1c(=O)c(-c2cc3ccccc3o2)[n+]([O-])c2ccccc21	44	i	i	i	i	i
CC(C(=O)NCC1CCCCC1)N1CCN(S(=O)(=O)/C=C/c2ccccc2)CC1 (configuration not stated)	41	i	i	i	i	i
COc1ccc(C(=O)c2sc3nc(-c4ccccc4)ccc3c2N)cc1	45	i	i	i	i	i
SMILES	tim10-1 inh	TIM10 inh	tim23-1 inh	UPR XBP1 act	CHOP UPR activ	tim10-1 conf
CN1C(=O)C2(c3ccccc31)N(C)CC(c1ccccn1)C21SC(=S)N(Cc2ccco2)C1=O (configuration not stated)	47	i	i	i	i	i
Cc1cc(C)nc(-n2nc(C)cc2NC(=O)CN2CCCC(C)C2)n1 (configuration not stated)	44	i	i	i	i	i
CCN(CC)C(=O)CSc1ncnc2sc(-c3ccccc3)cc12	46	i	i	i	i	i
CN(C)c1ccc(C(=S)N2CCN(c3ccccc3)CC2)cc1	46	i	i	i	i	36
FC(F)(F)Oc1ccc(Nc2nc(N3CCOCC3)nc(N3CCOCC3)n2)cc1	i	i	i	i	i	nt
O=C(c1ccco1)N1CCN(c2ncnc3scc(-c4ccc(F)cc4)c23)CC1	49	i	i	i	i	36
Cc1cccc(Nc2ncccc2C(=O)NCc2cccs2)c1C	52.1	i	i	i	i	34.5
Cc1cc(-c2ccc(C)c(S(=O)(=O)NCC3CCN(Cc4ccc(F)cc4)CC3)c2)on1	42	i	i	i	i	i
Cc1cccc(C(=O)NCC(=O)N2CCN(S(=O)(=O)c3ccc4c(c3)OCCO4)CC2)c1	i	i	i	i	i	nt
C/C(=N\NC(=S)NCc1ccccc1)c1ccccc1F	46	i	i	i	i	34
COc1ccc(Cc2nnc(NC(=O)c3ccccc3C)s2)cc1	i	i	i	i	i	nt
C/C(=N\NC(N)=S)C12CC3CC(CC(C3)C1)C2	43.4	i	i	i	i	i
CCN(CC)c1ccc(/C=c2\sc3nnc(-c4ccccc4Cl)n3c2=O)cc1	i	i	i	i	i	nt
O=C(Nc1ccc(C(=O)N2CCN(c3ccccn3)CC2)cc1)c1ccc(Br)o1	46	i	i	i	i	i
COC(=O)CSc1nc2c(c(-c3ccc(O)cc3)c1C#N)CCCC2	i	i	i	i	i	nt
C=CCn1c(-c2cc3cccc(OC)c3o2)n[nH]c1=S	44	i	i	i	i	i
Cc1nccn1CCOc1ccccc1Cl	i	i	i	i	i	nt
COc1ccccc1-c1nc(C#N)c(N2CCc3ccccc3C2)o1	40.1	i	i	i	i	31.8
Cc1cccc(Cc2cnc(N3C(=N)SC(c4ccccc4)C3=O)s2)c1 (configuration not stated)	44	i	i	i	i	30
Cc1cccc(N2CCN(C(=O)c3ccc4c(c3)CCN4S(C)(=O)=O)CC2)c1C	i	i	i	i	i	nt
C=CCn1c(C)nnc1SCC(=O)Nc1cc(S(=O)(=O)N2CCCC2)ccc1Cl	i	i	i	i	i	nt
S=c1[nH]nc(-c2ccccn2)n1/N=C/c1cccc2ccccc12	41	i	i	i	i	i
O=C(Oc1ccc(C(=S)N2CCCCC2)cc1)c1ccccc1F	56	i	i	i	i	i
